Experimental data published in ChEMBL document CHEMBL1152629, “Discovery and structure-activity relationship analysis of Staphylococcus aureus sortase A inhibitors” (Bioorg Med Chem, 2009).
≈ marks a conversion by molar mass, not a printed value. Calls of active or inactive are those of the source. The calls are words filed in the database; no cut-off is given here.

How the values were obtained:
[1] = Inhibition of Staphylococcus aureus sortase A deltaN59 mutant assessed as Dap(Dnp) hydrolysis by FRET assay
Staphylococcus aureus [2] = assay: Antimicrobial activity against Staphylococcus aureus Newman by microtiter broth dilution method; assay type: functional
In short: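 S. aureus Newman overnight culture diluted to OD600 0.01, incubated at 37 °C, diluted to OD600 0.005; compound added at final 0.1–100 µM. OD600 followed during overnight growth at 37 °C in plate reader. Growth percentage relative to no-inhibitor cultures and to 10 µg/mL erythromycin. Triplicate.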

Staphylococcus aureus [3] = test system: Staphylococcus aureus
[4] = Inhibition of Staphylococcus aureus sortase A deltaN59 mutant assessed as Dap(Dnp) hydrolysis by FRET assay based enzyme kinetics assay; conditions: read-out: Ki(app)
[5] = Inhibition of Bacillus anthracis sortase A by FRET-based enzyme kinetics assay; conditions: read-out: Ki(app)
In short: (§1)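 B. anthracis SrtA (1.5–15 µM final) preincubated 1 h at 25 °C with compound (0.08–400 µM final, Me2SO) in 20 mM HEPES, 5 mM CaCl2, pH 7.5. Reaction started with 100 µM Abz-LPETG-Dap(Dnp) substrate. Fluorescence read at ex 335/em 420 nm. IC50 from fit of initial velocities, three independent data sets, Hill equation.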

[6] = Inhibition of Bacillus anthracis sortase A by FRET assay; in short: as §1

| Structure (SMILES) | IC50 [1] | other results |
| --- | --- | --- |
| CC1=NN(c2ccccc2)C(=S)/C1=C/Nc1ccc(/N=N/c2ccccc2)cc1 | 9 µM | Activity (Staphylococcus aureus [2]): inactive |
| CCOc1c(Cl)cnn(-c2ccc([N+](=O)[O-])cc2)c1=O | > 50 µM | – |
| CCOc1c(S)cnn(-c2ccc([N+](=O)[O-])cc2)c1=O | 30 µM | – |
| CC1=NN(c2ccccc2)C(=S)/C1=C/Nc1ccc(I)cc1 | 42 µM | – |
| O=C(/C=C/c1ccc([N+](=O)[O-])cc1)c1ccccc1 | 51 µM | – |
| CCOc1c(S)cnn(-c2cccc(F)c2)c1=O | 5.5 µM | – |
| CC1=NN(c2ccccc2)C(=S)/C1=C/Nc1ccc(C)cc1C | 68 µM | – |
| COc1c(S)cnn(-c2cccc(Cl)c2)c1=O | 4.5 µM | Activity (Staphylococcus aureus [3]): 50%; MIC (Staphylococcus aureus [2]): > 1000 µM |
| COc1c(Cl)cnn(-c2ccccc2)c1=O | > 50 µM | – |
| Cc1cccc(-n2ncc(Cl)c(Cl)c2=O)c1 | > 50 µM | – |
| CC1=NN(c2ccccc2)C(=S)/C1=C/Nc1ccccc1Cl | 54 µM | – |
| CCOc1cnn(-c2ccccc2)c(=O)c1S | 4.4 µM | – |
| CCSc1c(S)cnn(-c2ccccc2)c1=O | – | Ki [4]: 1.4 µM; Ki [5]: 0.3 µM; Activity (Staphylococcus aureus [2]): inactive |
| CCOc1c(Cl)cnn(C2CCCCC2)c1=O | > 50 µM | – |
| CC1=NN(c2ccccc2)C(=S)/C1=C/Nc1ccccn1 | 0.76 µM | IC50 [6]: 1.4 µM; Activity (Staphylococcus aureus [2]): inactive |
| Cc1ccc(N2C(=O)/C(=C/c3cc(Br)c(O)c([N+](=O)[O-])c3)SC2=S)c(C)c1 | 35 µM | – |
| CC1=NN(c2ccccc2)C(=S)/C1=C/Nc1ccc([N+](=O)[O-])cc1[N+](=O)[O-] | 6.8 µM | – |
| CCOc1cnn(C2CCCCC2)c(=O)c1Cl | > 50 µM | – |
| CC1=NN(c2ccccc2)C(=S)/C1=C/Nc1ccc([N+](=O)[O-])cc1Br | 8.9 µM | – |
| O=c1c(Cl)c(Cl)cnn1C1CCCCC1 | > 50 µM | IC50 [6]: 14 µM |
| Cc1ccc(N2C(=O)/C(=C/c3cccc([N+](=O)[O-])c3)SC2=S)c(C)c1 | 119 µM | – |
| COc1c(Cl)cnn(-c2cccc(F)c2)c1=O | > 50 µM | – |

| Structure (SMILES) | IC50 [1] | other results |
| --- | --- | --- |
| CCOc1c(Cl)cnn(-c2cc(Cl)cc(Cl)c2)c1=O | > 50 µM | – |
| O=c1c(Cl)c(Cl)cnn1-c1cccc(F)c1 | > 50 µM | – |
| CC1=NN(c2ccccc2)C(=S)/C1=C/Nc1ccc([N+](=O)[O-])cc1 | – | Activity (Staphylococcus aureus [3]): 58%; MIC (Staphylococcus aureus [2]): > 1000 µM |
| CC1=NN(c2ccc(Cl)cc2)C(=O)/C1=C/Nc1ccc([N+](=O)[O-])cc1C | 45 µM | – |
| CCOc1c(SSc2ccccn2)cnn(-c2ccccc2)c1=O | – | Ki [4]: 0.03 µM |
| CCOc1c(S)cnn(C2CCCCC2)c1=O | 17.9 µM | – |
| CCOc1cnn(-c2cccc(C)c2)c(=O)c1Cl | > 50 µM | – |
| CCOc1c(Cl)cnn(-c2cccc(C)c2)c1=O | > 50 µM | – |
| CCN1C(=O)/C(=C/c2ccc(-c3ccccc3[N+](=O)[O-])o2)SC1=S | 104 µM | – |
| CN1C(=O)/C(=C/c2cc([N+](=O)[O-])cc(Br)c2O)SC1=S | 14 µM | – |
| O=C1/C(=C/c2cc([N+](=O)[O-])cc(Br)c2O)SC(=S)N1c1ccc([N+](=O)[O-])cc1 | 12 µM | – |
| COc1c(Cl)cnn(C2CCCCC2)c1=O | > 50 µM | – |
| CSc1cnn(-c2ccccc2)c(=O)c1Cl | > 50 µM | – |
| CCOc1cnn(-c2cccc(F)c2)c(=O)c1Cl | > 50 µM | – |
| CCOc1c(Cl)cnn(-c2ccccc2)c1=O | > 50 µM | – |
| CCOc1cnn(-c2cccc(C)c2)c(=O)c1S | 3.1 µM | Activity (Staphylococcus aureus [2]): inactive |
| CC1=NN(c2ccccc2)C(=O)/C1=C/Nc1ccc([N+](=O)[O-])cc1 | 56 µM | Ki [4]: 0.3 µM |
| O=c1c(Cl)c(Cl)cnn1-c1cccc(Br)c1 | > 50 µM | – |
| CCOc1c(S)cnn(-c2cccc(C)c2)c1=O | 3.3 µM | – |
| CC1=NN(c2ccc(C)cc2)C(=O)/C1=C/Nc1ccc([N+](=O)[O-])cc1 | 62 µM | – |
| CC1=NN(c2ccccc2)C(=S)/C1=C/Nc1cc([N+](=O)[O-])ccc1O | 14 µM | – |
| CC1=NN(c2ccccc2)C(=S)/C1=C/Nc1ccccc1O | 22 µM | – |

| Structure (SMILES) | IC50 [1] | other results |
| --- | --- | --- |
| O=c1c(Cl)c(Cl)cnn1-c1cc(Cl)cc(Cl)c1 | 61 µM | – |
| CCOc1c(Cl)cnn(-c2cccc(F)c2)c1=O | > 50 µM | – |
| COc1c(Cl)cnn(-c2cc(Cl)cc(Cl)c2)c1=O | > 50 µM | – |
| COc1cnn(-c2ccccc2)c(=O)c1S | 9.3 µM | – |
| CCOc1c(S)cnn(-c2ccccc2)c1=O | – | Ki [4]: 0.2 µM |
| CCOc1cnn(-c2ccccc2)c(=O)c1Cl | 1 µM | – |
| CCN1C(=O)/C(=C/c2ccc(-c3cccc(Cl)c3)o2)SC1=S | 109 µM | – |
| CCOc1cnn(-c2ccc([N+](=O)[O-])cc2)c(=O)c1Cl | 219 µM | – |
| CCn1ncc(SC)c(O)c1=O | > 50 µM | – |
| CCOc1c(S)cnn(-c2cc(Cl)cc(Cl)c2)c1=O | 301 µM | – |
| CCSc1c(O)cnn(-c2ccccc2)c1=O | > 50 µM | IC50 [6]: > 50 µM |
| Cc1cccc(N2C(=O)/C(=C/c3cc([N+](=O)[O-])cc(Br)c3O)SC2=S)c1 | 15 µM | – |
| CC1=NN(c2ccccc2)C(=S)/C1=C/Nc1c(Br)cc(Br)cc1Br | – | Ki [5]: 1.7 µM; Activity (Staphylococcus aureus [2]): inactive |
| CC1=NN(c2ccccc2)C(=S)/C1=C/Nc1ccc(Br)cc1 | 39 µM | Activity (Staphylococcus aureus [2]): inactive |
| O=c1c(Cl)c(Cl)cnn1-c1ccc([N+](=O)[O-])cc1 | > 50 µM | – |
| Cc1ccc(/C=C2\SC(=S)N(c3cccc(Cl)c3)C2=O)cc1[N+](=O)[O-] | > 1000 µM | – |
| CCOc1c(Cl)cnn(-c2cccc(Br)c2)c1=O | > 50 µM | – |
| CCOc1cnn(-c2cccc(Br)c2)c(=O)c1Cl | > 50 µM | – |
| CCOc1c(SS)cnn(-c2ccccc2)c1=O | 1.5 µM | IC50 [6]: 1.2 µM |
| CCOc1cnn(-c2cc(Cl)cc(Cl)c2)c(=O)c1S | 166 µM | IC50 [6]: 5.2 µM |
| COc1c(O)cnn(-c2ccccc2)c1=O | > 50 µM | IC50 [6]: > 50 µM |
| CC1=NN(c2ccccc2)C(=S)/C1=C/Nc1ccc([N+](=O)[O-])cc1O | 9.6 µM | – |

| Structure (SMILES) | IC50 [1] | other results |
| --- | --- | --- |
| C=CCN1C(=O)/C(=C/c2ccc(-c3ccccc3)o2)SC1=S | 199 µM | IC50 [6]: 27 µM |
| CCOc1cnn(-c2cccc(F)c2)c(=O)c1S | 5.7 µM | IC50 [6]: 0.9 µM |
| CC1=NN(c2ccccc2)C(=S)/C1=C/Nc1ccc(C)c(C)c1 | 52 µM | – |
| Cc1ccc(N2C(=O)/C(=C/c3cc([N+](=O)[O-])cc(Br)c3O)SC2=S)c(C)c1 | 3.7 µM | Activity (Staphylococcus aureus [3]): 84%; MIC (Staphylococcus aureus [2]): 10 µM (≈ 4.65 µg/mL) |
| CCOc1c(SSC)cnn(-c2ccccc2)c1=O | – | Ki [4]: 0.4 µM |
| CSc1cnn(-c2ccccc2)c(=O)c1O | > 50 µM | – |
| CC1=NN(c2ccc(Cl)cc2)C(=O)/C1=C/Nc1ccc([N+](=O)[O-])cc1 | 48 µM | – |
| CC1=NN(c2ccccc2)C(=S)/C1=C/NC1CCCCC1 | 115 µM | – |
| O=c1c(Cl)c(Cl)cnn1-c1ccccc1 | > 50 µM | – |
| CN1C(=O)/C(=C/c2ccc(-c3ccccc3)o2)SC1=S | 405 µM | – |
| CC1=NOC(=O)/C1=N\c1ccc([N+](=O)[O-])cc1 | 17 µM | – |
| O=C1/C(=C/c2cc([N+](=O)[O-])cc(Br)c2O)SC(=S)N1c1cccc(Cl)c1 | 17 µM | – |
| CCOc1c(S)cnn(-c2cccc(Br)c2)c1=O | > 50 µM | – |
| COc1c(Cl)cnn(-c2cccc(Br)c2)c1=O | > 50 µM | – |
| O=c1c(OCc2ccccc2)c(O)cnn1-c1ccccc1 | > 50 µM | IC50 [6]: > 50 µM |
| COc1c(Cl)cnn(-c2cccc(C)c2)c1=O | > 50 µM | – |
| CCCN1C(=O)/C(=C/c2ccc(-c3ccccc3)o2)SC1=S | 186 µM | – |
| O=C1/C(=C/c2ccc(-c3ccccc3)o2)SC(=S)N1Cc1ccccc1 | 492 µM | – |
| CC(=O)c1ccc(/N=C2\C(=O)NN=C2C)cc1 | 26 µM | – |
